Consider 80 compounds from ChEMBL document CHEMBL3352044, “Synthesis and structure-activity relationship studies of N-benzyl-2-phenylpyrimidin-4-amine derivatives as potent USP1/UAF1 deubiquitinase inhibitors with anticancer activity against nonsmall cell lung cancer” (J Med Chem, 2014).

For orientation: IC50 means the concentration at which inhibition is half-maximal.

Sequence of Ubiquitin carboxyl-terminal hydrolase 1/WD repeat-containing protein 48 (Homo sapiens, UniProt O94782+Q8TAF3) (O94782 whole entry): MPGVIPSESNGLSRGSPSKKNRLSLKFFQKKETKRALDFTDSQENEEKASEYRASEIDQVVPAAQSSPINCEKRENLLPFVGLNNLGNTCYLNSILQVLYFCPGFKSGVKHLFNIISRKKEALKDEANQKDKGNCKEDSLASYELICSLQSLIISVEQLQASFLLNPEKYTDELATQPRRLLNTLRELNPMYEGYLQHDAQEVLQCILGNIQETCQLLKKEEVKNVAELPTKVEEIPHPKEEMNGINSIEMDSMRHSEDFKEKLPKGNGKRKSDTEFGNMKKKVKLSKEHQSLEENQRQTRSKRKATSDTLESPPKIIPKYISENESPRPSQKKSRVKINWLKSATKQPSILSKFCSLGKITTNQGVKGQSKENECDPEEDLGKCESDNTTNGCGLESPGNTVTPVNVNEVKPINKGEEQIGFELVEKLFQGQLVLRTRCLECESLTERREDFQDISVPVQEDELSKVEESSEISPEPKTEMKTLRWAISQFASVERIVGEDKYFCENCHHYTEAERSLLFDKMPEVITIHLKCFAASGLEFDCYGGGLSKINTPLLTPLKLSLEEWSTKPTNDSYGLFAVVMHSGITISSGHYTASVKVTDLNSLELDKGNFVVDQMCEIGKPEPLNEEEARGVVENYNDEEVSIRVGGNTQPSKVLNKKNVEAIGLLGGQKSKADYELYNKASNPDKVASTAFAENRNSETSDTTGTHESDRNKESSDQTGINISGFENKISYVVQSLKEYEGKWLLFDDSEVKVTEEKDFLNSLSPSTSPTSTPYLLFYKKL
Sequence of Ubiquitin carboxyl-terminal hydrolase 1/WD repeat-containing protein 48 (Homo sapiens, UniProt O94782+Q8TAF3) (Q8TAF3 whole entry): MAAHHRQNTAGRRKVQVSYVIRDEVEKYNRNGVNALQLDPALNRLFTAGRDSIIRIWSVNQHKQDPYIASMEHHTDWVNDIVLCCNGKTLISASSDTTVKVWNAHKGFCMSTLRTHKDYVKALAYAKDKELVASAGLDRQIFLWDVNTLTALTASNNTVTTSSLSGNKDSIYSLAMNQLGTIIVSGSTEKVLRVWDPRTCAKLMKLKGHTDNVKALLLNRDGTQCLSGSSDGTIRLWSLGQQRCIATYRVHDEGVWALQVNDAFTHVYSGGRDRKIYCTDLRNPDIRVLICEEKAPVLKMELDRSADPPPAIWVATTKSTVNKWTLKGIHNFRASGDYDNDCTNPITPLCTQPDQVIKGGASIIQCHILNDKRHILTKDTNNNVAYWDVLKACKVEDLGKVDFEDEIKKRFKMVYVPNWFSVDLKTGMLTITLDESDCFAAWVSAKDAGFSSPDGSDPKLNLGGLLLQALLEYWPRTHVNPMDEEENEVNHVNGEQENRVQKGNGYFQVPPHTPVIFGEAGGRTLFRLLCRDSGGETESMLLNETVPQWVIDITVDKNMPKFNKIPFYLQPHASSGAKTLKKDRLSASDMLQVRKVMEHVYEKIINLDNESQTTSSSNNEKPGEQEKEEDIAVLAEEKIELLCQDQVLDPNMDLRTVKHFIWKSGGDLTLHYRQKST

The first series deals with Liver microsome. The series is described as follows: Half life in rat liver microsomes in presence of NADPH. Format: ADME.
Details: not given; call rule not given here
The gist of the method: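 Rat liver microsomes with NADPH; half-life in minutes.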
(Liver microsomes are vesicles of endoplasmic reticulum, rich in cytochrome P450 enzymes.)
Turning to `Cc1cnc(-c2ccccc2C(F)F)nc1NCc1ccc(-n2ccnn2)cc1`, the t1/2 stood at 21 min. On the same count and under the same terms, the same measure for `[2H]C([2H])(Nc1nc(-c2ccccc2C(C)C)ncc1C)c1ccc(-n2ccnn2)cc1`: 12 min; for `[2H]C([2H])([2H])C([2H])(c1ccccc1-c1ncc(C)c(NCc2ccc(-n3ccnn3)cc2)n1)C([2H])([2H])[2H]`: 9.5 min; for `Cc1cnc(-c2ccccc2C(C)C)nc1NC(C)(C)c1ccc(-n2ccnn2)cc1`: 22 min.

Turning to `Cc1cnc(-c2ccccc2C2CCC2)nc1NCc1ccc(-n2ccnn2)cc1`, the t1/2 worked out at 5.1 min. Regarding `[2H]C([2H])([2H])C([2H])(c1ccccc1-c1ncc(C)c(NC(C)(C)c2ccc(-n3ccnn3)cc2)n1)C([2H])([2H])[2H]`, the t1/2 turned out to be 10 min. As for `Cc1cnc(-c2ccccc2C2CC2)nc1NCc1ccc(-c2cccnc2)cc1`, the t1/2 is on record as 6.2 min. The same measure, in the same setting: the same measure for `[2H]C([2H])(Nc1nc(-c2ccccc2C([2H])(C([2H])([2H])[2H])C([2H])([2H])[2H])ncc1C)c1ccc(-n2ccnn2)cc1`: 13 min; for `Cc1cnc(-c2ccccc2C(C)C)nc1NCc1ccc(-c2cccnc2)cc1`: 5.8 min; for `[2H]C([2H])([2H])C(c1ccccc1-c1ncc(C)c(NCc2ccc(-n3ccnn3)cc2)n1)C([2H])([2H])[2H]`: 7.9 min. For the compound `Cc1cnc(-c2ccccc2C2COC2)nc1NCc1ccc(-c2cccnc2)cc1`, the t1/2 is on record as above 30 min.

Test system in the next series: not listed separately
In words: Cytotoxicity against human H1299 cells assessed as reduction in colony formation at 5 uM after 7 days. Format: functional. Particulars: NCI-H1299, 168 h, read-out: INH. The gist of the method:
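H1299 cells seeded at 200 cells/well, attached overnight, then exposed to 5 μM compound or equal volume DMSO. After 7 days, fixed with 20% methanol and stained with 0.1% crystal violet; percent survival scored versus DMSO control.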
Take `CC(C)c1ccccc1-c1nc(NCc2ccc(-c3cccnc3)cc2)c2occc2n1`: the inhibition at 5 µM was above 70%. As to `COc1cnc(-c2ccccc2C(C)C)nc1NCc1ccc(-c2cccnc2)cc1`, the inhibition at 5 µM is above 70%. `Cc1cnc(-c2ccccc2C(C)C)nc1NCc1ccc(-n2ccnc2)cc1`: the inhibition at 5 µM was above 70%.

A further series deals with Ubiquitin carboxyl-terminal hydrolase 1/WD repeat-containing protein 48 (Homo sapiens, UniProt O94782). In words: Inhibition of human USP1/UAF1 using ubiquitin-rhodamine110 substrate by fluorescence assay.
Sequence of Ubiquitin carboxyl-terminal hydrolase 1/WD repeat-containing protein 48 (Homo sapiens, UniProt O94782) (O94782 whole entry): as the sequence (O94782 whole entry) above
Sequence of Ubiquitin carboxyl-terminal hydrolase 1/WD repeat-containing protein 48 (Homo sapiens, UniProt O94782) (Q8TAF3 whole entry, further chain): as the sequence (Q8TAF3 whole entry) above
Details: not given
`Cc1cnc(-c2ccccc2C(F)F)nc1NCc1ccc(-n2ccnn2)cc1` had an IC50 of 820 nM.

Take `Fc1ccccc1-c1nc(NCc2ccc(-c3cccnc3)cc2)c2ccccc2n1`: the IC50 worked out at 6500 nM. This IC50 lies about 7.9-fold higher than the previous one. Still for that read-out and setting: the result for `FC(F)(F)c1ccccc1-c1nc(NCc2ccc(Cl)c(Cl)c2)c2ccccc2n1` reads 10400 nM. As to `CC(C)c1ccccc1-c1nc(NCc2ccc(-c3cccnc3)cc2)c2ccsc2n1`, the IC50 amounted to 280 nM.

The compound `Cc1cnc(-c2ccccc2C(C)C)nc1NCc1ccc(-c2ccnc(C(F)(F)F)c2)cc1` returned an IC50 of 320 nM. Compound `CC(C)c1ccccc1-c1ncc(N(C)C)c(NCc2ccc(-c3cccnc3)cc2)n1` registered an IC50 of 190 nM. This IC50 is about 1.7-fold lower than that of the compound before. Turning to `Brc1ccccc1-c1nc(NCc2ccc(-c3cccnc3)cc2)c2ccccc2n1`, half-maximal inhibition (IC50) was put at 1600 nM. Against the preceding compound, the IC50 is about 8.4-fold higher. `Cc1ccc(N2CCC(CNc3nc(-c4ccccc4C(C)C)ncc3C)CC2)cn1` yielded an IC50 of 90 nM. `Cc1cc(NCc2ccc(-c3cccnc3)cc2)nc(-c2ccccc2C(C)C)n1` returned an IC50 of 210 nM. This IC50 is about 2.3-fold higher than that of the compound before. Consider `Cc1ccc(CNc2nc(-c3ccccc3C(F)(F)F)nc3ccccc23)s1`, for which the IC50 came out at 5100 nM. On the same count and under the same terms, the same measure for `Cc1cnc(-c2ccccc2C(C)C)nc1NC(C)(C)c1ccc(-n2ccnn2)cc1`: 590 nM. The compound `CC(C)c1ccccc1-c1ncc(N)c(NCc2ccc(-c3cccnc3)cc2)n1` displayed an IC50 of 310 nM. The compound `FC(F)(F)c1ccccc1-c1nc(NCc2ccc3c(c2)OCO3)c2ccccc2n1` registered an IC50 of 8400 nM.

In the case of `N#Cc1ccc(CNc2nc(-c3ccccc3C(F)(F)F)nc3ccccc23)cc1`, the IC50 was 5700 nM. `COc1ccc(CNc2nc(-c3ccccc3C(F)(F)F)nc3ccccc23)cc1` showed an IC50 of 6200 nM. The IC50 values of the last two compounds are within 1.5-fold of each other.

`Cc1nc(-c2ccccc2C(C)C)nc(NCc2ccc(-c3cccnc3)cc2)c1C` yielded an IC50 of 120 nM. Against the preceding compound, the IC50 is about 52-fold lower.

Turning to `Cc1cnc(-c2ccccc2C(C)C)nc1NCc1cccnc1`, inhibition was half-maximal at 1300 nM (IC50). Turning to `CC(C)c1ccccc1-c1nc(NCc2ccc(-c3cccnc3)cc2)c2ccccc2n1`, it took 180 nM to reach half-maximal inhibition (IC50).

On to `CC(=O)c1ccccc1-c1ncc(C)c(NCc2ccc(-c3cccnc3)cc2)n1`, for which the IC50 amounted to 8700 nM. In turn, `Clc1ccccc1-c1nc(NCc2ccc(-c3cccnc3)cc2)c2ccccc2n1` came in with an IC50 of 2100 nM. With `FC(F)(F)c1ccccc1-c1nc(NCC#Cc2cccnc2)c2ccccc2n1`, the IC50 is 8900 nM. As to `FC(F)(F)c1ccccc1-c1nc(NCc2ccc(-c3cccnc3)cc2)c2ccccc2n1`, the IC50 worked out at 1100 nM.

On to `CC(C)c1ccccc1-c1nc2c(c(NCc3ccc(-c4cccnc4)cc3)n1)CNC2`, for which the midpoint of inhibition, the IC50, lay at 2900 nM. Against the preceding compound, the IC50 is about 2.6-fold higher. `Cc1cnc(-c2ccccc2C2CCC2)nc1NCc1ccc(-n2ccnn2)cc1` gave an IC50 of 180 nM.

Take `CC(C)c1ccccc1-c1nc2c(c(NCc3ccc(-c4cccnc4)cc3)n1)CCNC2`: the IC50 was 860 nM. In turn, `CC(C)c1ccccc1-c1nc(NCc2ccc(-c3cccnc3)cc2)c2sccc2n1` registered an IC50 of 110 nM.

`Cc1cnc(-c2ccccc2C(C)C)nc1NCC1CN(c2cccnc2)C1`: the IC50 is 21700 nM. This IC50 is about 200-fold higher than that of the compound before. With `Cc1cnc(-c2ccccc2C(C)C)nc1NCc1cccs1`, the IC50 is 270 nM. In turn, `FC(F)(F)c1ccccc1-c1nc(NCc2ccccc2)c2ccccc2n1` gave an IC50 of 3100 nM. Compound `CC(C)c1ccccc1-c1nc2c(c(NCc3ccc(-c4cccnc4)cc3)n1)CCC2` came in with an IC50 of 160 nM.

Compound `CC(C)c1ccccc1-c1nccc(NCc2ccc(-c3cccnc3)cc2)n1` showed an IC50 of 150 nM. Compound `FC(F)(F)c1ccccc1-c1nc(NCc2ccc(-c3cncnc3)cc2)c2ccccc2n1` displayed an IC50 of 3000 nM. On to `O=[N+]([O-])c1ccccc1-c1nc(NCc2ccc(-c3cccnc3)cc2)c2ccccc2n1`, for which the IC50 worked out at 7800 nM. This IC50 lies about 2.6-fold higher than the previous one. For the compound `CC(C)c1ccccc1-c1nc(NCc2ccc(-c3cccnc3)cc2)c2occc2n1`, the IC50 was determined as 80 nM. Compared with the last compound, the IC50 is about 98-fold lower. `FC(F)(F)c1ccccc1-c1nc(NCc2ccc(-c3cccc(Cl)c3)cc2)c2ccccc2n1` registered an IC50 of 2700 nM.

`FC(F)(F)c1ccccc1-c1nc(NCc2ccc(Cl)cc2)c2ccccc2n1` came in with an IC50 of 4800 nM.

In turn, `CC(C)c1ccccc1-c1nc(NCc2ccc(-c3cccnc3)cc2)c2cccn2n1` returned an IC50 of 260 nM.

Regarding `CCc1ccccc1-c1nc(NCc2ccc(-c3cccnc3)cc2)c2ccccc2n1`, the IC50 is 780 nM. This IC50 lies about 3-fold higher than the previous one.

Turning to `Cc1cnc(-c2ccccc2C(C)O)nc1NCc1ccc(-c2cccnc2)cc1` (stereo not given), the IC50 was determined as 2000 nM. For `Cc1cnc(-c2ccccc2C(C)C)nc1NCC1CCN(c2cnccn2)CC1`, the IC50 turned out to be 140 nM. The same measure, in the same setting: the same measure for `[2H]C([2H])([2H])C([2H])(c1ccccc1-c1ncc(C)c(NC(C)(C)c2ccc(-n3ccnn3)cc2)n1)C([2H])([2H])[2H]`: 760 nM; for `FC(F)(F)c1ccc(CNc2nc(-c3ccccc3C(F)(F)F)nc3ccccc23)cc1`: 8900 nM; for `FC(F)(F)c1ccccc1-c1nc(NCc2ccc(C3CCCCC3)cc2)c2ccccc2n1`: 9800 nM. The same measure, in the same setting: the result for `Cc1cnc(-c2ccccc2C(C)C)nc1NCc1ccc(-c2ccc(F)nc2)cc1` reads 80 nM; that for `CC(C)c1ccccc1-c1nc(NCc2ccc(-c3cccnc3)cc2)c2nc[nH]c2n1`, 120 nM.

`FC(F)c1ccccc1-c1nc(NCc2ccc(-c3cccnc3)cc2)c2ccccc2n1` displayed an IC50 of 1400 nM.

As for `FC(F)(F)c1ccccc1-c1nc(NCc2ccc(-c3ccc(Cl)c(Cl)c3)cc2)c2ccccc2n1`, half-maximal inhibition (IC50) required 2200 nM. This IC50 lies about 1.6-fold higher than the previous one. `FC(F)(F)c1ccccc1-c1nc(NCc2ccc(N3CCOCC3)cc2)c2ccccc2n1` had an IC50 of 10400 nM. The compound `CC(C)c1ccccc1-c1ncc(F)c(NCc2ccc(-c3cccnc3)cc2)n1` showed an IC50 of 110 nM. `Cc1ccccc1-c1nc(NCc2ccc(-c3cccnc3)cc2)c2ccccc2n1`: the IC50 was determined as 1100 nM. Compared with the last compound, the IC50 is about 10-fold higher. With `Fc1ccc(CNc2nc(-c3ccccc3C(F)(F)F)nc3ccccc23)cc1`, the IC50 worked out at 3400 nM. Regarding `Cc1cnc(-c2ccccc2C(C)C)nc1NCc1ccc(-c2nnn[nH]2)cc1`, half-maximal inhibition (IC50) was put at 5900 nM. As to `Cc1cnc(-c2ccccc2CO)nc1NCc1ccc(-c2cccnc2)cc1`, inhibition was half-maximal at 10500 nM (IC50). Still for that read-out and setting: the result for `Cc1cnc(-c2ccccc2C(C)C)nc1NCC1CCN(c2cccnc2)C1` (stereo not given) reads 800 nM; that for `CSc1cnc(-c2ccccc2C(C)C)nc1NCc1ccc(-c2cccnc2)cc1`, 110 nM; that for `COc1ccccc1-c1nc(NCc2ccc(-c3cccnc3)cc2)c2ccccc2n1`, 940 nM. In the case of `Cc1cnc(-c2ccccc2C2CC2)nc1NCc1ccc(-c2cccnc2)cc1`, the midpoint of inhibition, the IC50, lay at 180 nM. In turn, `FC(F)(F)c1ccccc1-c1nc(NCc2ccc(-c3ccccc3)cc2)c2ccccc2n1` gave an IC50 of 3700 nM.

Take `COc1cnc(-c2ccccc2C(C)C)nc1NCc1ccc(-c2cccnc2)cc1`: the IC50 turned out to be 70 nM. With `FC(F)(F)c1ccccc1-c1nc(NCc2ccc(-c3ccncc3)cc2)c2ccccc2n1`, the IC50 was 1900 nM. `Cc1cnc(-c2ccccc2C(C)C)nc1NCc1ccc(-c2cccnc2)cc1` registered an IC50 of 70 nM. As to `FC(F)(F)c1cc(-c2ccc(CNc3nc(-c4ccccc4C(F)(F)F)nc4ccccc34)cc2)ccn1`, the IC50 amounted to 4900 nM.

`Cc1cccc(CNc2nc(-c3ccccc3C(C)C)ncc2C)c1`: the IC50 was determined as 130 nM. Compound `Cc1cnc(-c2ccccc2C(C)C)nc1NCc1ccc(-n2ccnc2)cc1` displayed an IC50 of 300 nM. Regarding `Cc1ccc(-c2ccc(CNc3nc(-c4ccccc4C(C)C)ncc3C)cc2)cn1`, half-maximal inhibition (IC50) required 50 nM. On to `Cc1cnc(-c2ccccc2C(C)C)nc1NCC1CCN(C2COC2)CC1`, for which the IC50 was determined as 13600 nM.

`Cc1cccc(C(CO)Nc2nc(-c3ccccc3C(C)C)ncc2C)c1` (stereo not given): the midpoint of inhibition, the IC50, lay at 21000 nM.

As for `FC(F)(F)c1ccccc1-c1nc(NCc2ccc(-c3ccc(Cl)cc3)cc2)c2ccccc2n1`, the concentration for half-maximal inhibition (IC50) turned out to be 3600 nM. Compared with the last compound, the IC50 is about 5.8-fold lower.

The next series concerns the target Ubiquitin carboxyl-terminal hydrolase 1/WD repeat-containing protein 48 (Homo sapiens, UniProt O94782+Q8TAF3). Described as above.
Details: not given
Consider `c1cncc(-c2ccc(CNc3nc(C4CCCC4)nc4ccccc34)cc2)c1`, for which the IC50 entry was “Not Active”.

For the compound `c1cncc(-c2ccc(CNc3nc(-n4ccnc4)nc4ccccc34)cc2)c1`, the IC50 result is recorded as “Not Active”. Turning to `c1cncc(-c2ccc(CNc3nc(N4CCCC4)nc4ccccc34)cc2)c1`, the IC50 result is “Not Active”. Regarding `FC(F)(F)c1ccc(-c2nc(NCc3ccc(-c4cccnc4)cc3)c3ccccc3n2)cc1`, the IC50 entry was “Not Active”. Take `c1cncc(-c2ccc(CNc3nc(N4CCOCC4)nc4ccccc34)cc2)c1`: the IC50 result is on record as “Not Active”. For `FC(F)(F)c1cccc(-c2nc(NCc3ccc(-c4cccnc4)cc3)c3ccccc3n2)c1`, the IC50 result is reported as “Not Active”. Take `Cc1cnc(-c2ccccc2C2COC2)nc1NCc1ccc(-c2cccnc2)cc1`: the IC50 entry is on record as “Not Active”. As for `Cc1cnc(-c2ccccc2C(C)C)nc1NCC1CCN(C)CC1`, the IC50 entry was “Not Active”.
